Screening results: PubChem, several laboratories
MEKK3 PB1 HTS: MEKK3-MEK5 PB1 interaction, increase or decrease; Q99759; bead-based flow cytometry, Alexa488-MEK5 binding to MEKK3; actives lie on both sides; 0 = blocked by unlabeled MEK5, 100 = vehicle; binding response (% of control), % at 10 µM; 290,000 tested, 1.4% active; AID 1529;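 active = binding response more than 3 SD above or below the average of its plate-row segment, actives on both sides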;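 also: Alexa488 bead fluorescence after subtracting the streptavidin-only scavenger bead signal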
Target sequence (Q99759 whole entry, looked up): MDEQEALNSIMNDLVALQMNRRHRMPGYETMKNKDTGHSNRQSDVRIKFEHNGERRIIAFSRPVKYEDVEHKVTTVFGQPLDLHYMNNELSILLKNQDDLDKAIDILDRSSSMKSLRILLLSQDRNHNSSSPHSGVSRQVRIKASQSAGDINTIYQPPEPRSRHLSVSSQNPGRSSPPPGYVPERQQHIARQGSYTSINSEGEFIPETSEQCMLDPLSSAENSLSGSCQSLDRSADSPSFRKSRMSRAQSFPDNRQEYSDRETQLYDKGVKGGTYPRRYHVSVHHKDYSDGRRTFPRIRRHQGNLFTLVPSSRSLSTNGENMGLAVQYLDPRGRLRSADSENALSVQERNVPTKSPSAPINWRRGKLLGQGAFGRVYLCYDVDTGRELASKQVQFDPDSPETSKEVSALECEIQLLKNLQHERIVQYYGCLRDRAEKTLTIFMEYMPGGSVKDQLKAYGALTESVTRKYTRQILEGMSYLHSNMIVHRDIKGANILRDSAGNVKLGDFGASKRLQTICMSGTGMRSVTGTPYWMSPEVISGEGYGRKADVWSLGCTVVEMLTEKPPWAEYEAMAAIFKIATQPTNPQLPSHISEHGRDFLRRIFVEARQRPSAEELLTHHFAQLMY
PREPL inhibitor: inhibitors of human prolyl oligopeptidase-like enzyme PREPL; 320,000 tested, 0.68% active; recombinant PREPL, fluorescence polarization activity-based probe; inhibition, % at 5.96 µM; AID 2751; in the data active = inhibition above about 43%;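 also: 0% = enzyme with DMSO and 100% = wells lacking enzyme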
MEKK2wt PB1 HTS: raises or lowers MEK5 binding to wildtype human MEKK2 PB1 domain. Q9Y2U5. bead flow cytometry, Alexa488-MEK5 binding to MEKK2 WT; actives lie on both sides. binding response (% of control), % at 10 µM. 290,000 tested, 1.1% active; in the data active = binding response below about 67% or above about 130%
UBC13 inh: inhibitors of human UBC13 polyubiquitin chain formation; P61088; TR-FRET; inhibition, % at 20 µM; 330,000 tested, 0.47% active; AID 485273; in the data active = inhibition above about 45%, passing the limit was not always enough
Apaf-1 inh: inhibitors of human Apaf-1 apoptosome; inhibition, % at 20 µM; AID 489030; O14727; 330,000 tested, 0.71% active; reconstituted apoptosome caspase-3 activity, DEVD-Rh110 fluorescence; active = inhibition of at least 40% at 20 µM;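 also: plate controls were DMSO wells for no effect and DEVD-CHO caspase inhibitor wells for full effect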
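System: reconstituted apoptosome with Apaf-1, cytochrome c, caspase-9, procaspase-3, dATP; Signal: Rh110 fluorescence intensity; Schedule: 30 min compound preincubation, 50 min activation, room temperature; Reagent: cytochrome c trigger plus (Z-DEVD)2-Rh110 caspase-3 substrate.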
MEKK2mut PB1 HTS: signal of MEK5 binding to mutant human MEKK2 PB1 domain | bead flow cytometry, Alexa488-MEK5 binding to MEKK2 mutant | percent response, % at 10 µM | 290,000 tested, 0.35% active | AID 1530; in the data active = percent response above about 24%, passing the limit was not always enough
MEKK2wt confirm: raises or lowers MEK5 binding to wildtype human MEKK2, retest; bead flow cytometry, Alexa488-MEK5 binding to MEKK2 WT; actives lie on both sides; shares compounds with MEKK3 PB1 HTS; 5,900 tested, 2.4% active; binding response (% of control), % at 10 µM; AID 1892; in the data active = binding response below about 16% or above about 210%; inactive = in between
MEKK2mut confirm: signal of MEK5 binding to mutant human MEKK2, retest | shares compounds with MEKK3 PB1 HTS | bead flow cytometry, Alexa488-MEK5 binding to MEKK2 mutant | percent response, % at 10 µM | 5,900 tested, 2% active | AID 1893; in the data active = percent response mostly above about 71%, no sharp cut-off; inactive = mostly below about 38%;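 also: higher means compound restores mutant binding toward wildtype level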
MEKK3-MEK5 inh: confirmation of inhibitors of MEK5 binding to human MEKK3 | shares compounds with MEKK3 PB1 HTS | bead flow cytometry, Alexa488-MEK5 binding to MEKK3; active compounds read low | binding response (% of control), % at 10 µM | 5,900 tested, 1.8% active | AID 1894;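 active = binding response below 72% of control, or above a set upper limit, though filed actives all read lower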;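 also: 100% = DMSO only wells and 0% = binding blocked by excess unlabeled MEK5; lower values mean stronger disruption of MEK5 binding to MEKK3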
* = called active by the depositor; ? = inconclusive; . = no result given; [ ] = another dose, or the depositor's remark. Hits are enriched below; roughly 3.1% of the tested compounds scored in any of these assays.

SMILES	MEKK3 PB1 HTS	PREPL inhibitor	MEKK2wt PB1 HTS	UBC13 inh	Apaf-1 inh	MEKK2mut PB1 HTS	MEKK2wt confirm	MEKK2mut confirm	MEKK3-MEK5 inh
COCCCn1c(-c2ccc(Cl)cc2)n[nH]c1=S	108.0	0.6	109.0	6.0	-1.5	6.0	.	.	.
O=C(NNC(=S)NC(=O)c1cccnc1)c1ccc(F)cc1	95.0	7.0	90.0	-1.1	10.1	-8.0	.	.	.
Cc1ccc(Oc2nc3ccccn3c(=O)c2/C=C(\C#N)C(=O)Nc2c(C)n(C)n(-c3ccccc3)c2=O)c(C)c1	74.0*[inhibitor]	10.3	97.0	-10.8	12.1	-1.0	111.0	16.0	104.0
Cc1cccc2c(=O)cc(C)n(CC(N)=O)c12	84.0	1.5	89.0	-2.9	-18.3	-22.0	.	.	.
CC(Nc1nc(-c2ccccc2)nc2ccccc12)c1ccccc1 (centres undefined)	74.0	3.8	108.0	22.0	7.0	-6.0	.	.	.
COc1ccc(CNCCC(c2ccc(OC(C)C)cc2)C(C)C)cc1OC (centres undefined)	104.0	-0.5	114.0	17.4	-4.4	6.0	.	.	.
CN1CCN(C(=O)c2ccccc2NC(=O)CCN2C(=O)c3ccccc3C2=O)CC1	100.0	2.8	104.0	4.6	-11.5	1.0	.	.	.
CCOC(=O)N1CCN(C(=O)/C(=C/c2ccc(N(C)C)cc2)NC(=O)c2ccccc2)CC1	.	3.1	.	-6.4	-5.3	.	.	.	.
C[C@H](CO)N1C[C@H](C)[C@@H](CN(C)S(=O)(=O)c2cccs2)Oc2c(NC(=O)NC3CCCCC3)cccc2C1=O	.	15.8	.	9.5	22.9	.	.	.	.
Cc1cc2cc(CNC(=O)c3ccc(S(=O)(=O)N4CCOCC4)cc3)ccc2n1C	93.0	15.0	88.0	3.0	35.1	-3.0	.	.	.
COc1ccc(-c2c(C)n([O-])c3c([n+]2=O)CCCCC3)cc1	135.0*	8.8	104.0	1.2	1.9	-1.0	103.0	2.0	102.0
CCCN1C2CCCC1CC(NC(=O)NC1CCCCC1)C2 (centres undefined)	2.0*[inhibitor]	3.1	2.0*[inhibitor]	5.5	0.7	-14.0	101.0	2.0	100.0
COc1ccc(-c2n[nH]c(C)c2-c2cscn2)c(O)c1	133.0*	-7.0	130.0	5.7	-11.3	29.0	101.0	-12.0	98.0
CCN(CC)CCN1CCn2c3c(c4cc(C)ccc42)CCCC31 (centres undefined)	108.0	52.1*	111.0	-12.0	27.6	1.0	.	.	.
CCOC(=O)c1ccc(N2CCN(c3ccccc3F)CC2)c(NC(=O)Nc2ccccc2)c1	102.0	28.9	30.0*[inhibitor]	10.9	11.5	9.0	106.0	-2.0	103.0
CCOC(=O)N1CCN(CC(O)COc2ccccc2C(C)C)CC1 (centres undefined)	101.0	3.0	103.0	2.3	2.1	3.0	.	.	.
Nc1ccc(O)c(C(=O)O)c1	111.0	-1.7	109.0	.	.	5.0	.	.	.
CCn1c(SCC(=O)O)nnc1-c1ccccc1OC	105.0	2.0	102.0	-13.4	-0.8	-2.0	.	.	.
COc1cccc(C(=O)Nc2cc(NC(=O)c3cccs3)ccc2C)c1OC	109.0	-5.4	106.0	-7.7	5.0	24.0*	104.0	4.0	105.0
CNC[C@H]1Oc2c(NS(=O)(=O)c3ccccc3)cccc2C(=O)N([C@H](C)CO)C[C@@H]1C	.	6.3	.	-12.4	-2.7	.	.	.	.
COc1ccc(/C=C2/C(=O)N(c3c(F)c(F)c(F)c(F)c3F)N=C2C)cc1	105.0	5.0	95.0	-18.2	53.8*	-2.0	.	.	.
COc1ccccc1C1CN=NC12CCCc1ccccc1C2=O (centres undefined)	24.0*[inhibitor]	-10.5	33.0*[inhibitor]	-6.9	22.2	-13.0	106.0	5.0	103.0
CN1CCN(c2ncccc2S(=O)(=O)N2CCCCC2)CC1	1.0*[inhibitor]	-3.5	1.0*[inhibitor]	1.6	-6.4	-2.0	98.0	-3.0	101.0
Cc1cccc(CSc2nnc(CCCCCNC(=O)OC(C)(C)C)o2)c1	138.0*	6.5	118.0	5.7	14.0	30.0	109.0	6.0	105.0
Cc1cc(C)c2c(n1)sc1c(O)cc(=O)[nH]c12	122.0*	-5.9	114.0	3.6	1.4	8.0	112.0	12.0	107.0
SMILES	MEKK3 PB1 HTS	PREPL inhibitor	MEKK2wt PB1 HTS	UBC13 inh	Apaf-1 inh	MEKK2mut PB1 HTS	MEKK2wt confirm	MEKK2mut confirm	MEKK3-MEK5 inh
CCNC(=O)COC(=O)c1cccc(Br)c1	38.0*[inhibitor]	-1.1	39.0*[inhibitor]	7.0	-28.5	-13.0	102.0	-6.0	98.0
CC(Oc1ccccc1)C(=O)N=C1SC2CS(=O)(=O)CC2N1Cc1ccccc1 (centres undefined)	105.0	6.4	107.0	-3.3	9.3	10.0	.	.	.
CNC(=O)CCc1[nH]c2ccccc2c1Sc1ccccc1	160.0*	-2.3	105.0	10.5	-1.8	1.0	100.0	-2.0	101.0
CSCCCNC(=S)N1CCN(c2ccc(C(C)=O)cc2)CC1	5.0*[inhibitor]	-0.1	6.0*[inhibitor]	-2.6	0.6	-45.0	100.0	-5.0	99.0
Cc1ccccc1-c1nn(-c2ccc(F)cc2F)cc1CNCCN(C)C	86.0	33.4	150.0*	11.5	-3.9	23.0	144.0	30.0	106.0
Cc1ccc(NC(=S)N(Cc2ccco2)C2CCN(C(C)C)CC2)cc1	132.0*	1.0	105.0	11.4	-1.5	1.0	104.0	5.0	99.0
CCN(Cc1ccccc1)C(=O)c1oc2ccc(S(=O)(=O)N3CCOCC3)cc2c1C	103.0	-0.3	98.0	1.4	2.3	5.0	.	.	.
CC(=O)NCCNc1nc2c(-c3cccc(C(F)(F)F)c3)nnn2c2ccccc12	102.0	5.3	103.0	?	7.3	6.0	.	.	.
O=C(O)C(=O)Nc1ccc(NC(=O)C(c2ccccc2)c2ccccc2)cc1	2.0*[inhibitor]	.	3.0*[inhibitor]	-2.4	12.6	-51.0	99.0	4.0	103.0
COCc1c(C(=O)NC2CCCCC2)sc2cccc(F)c12	.	23.8	.	6.7	7.9	.	.	.	.
